Results taken from ChEMBL document CHEMBL1268865, “Cytotoxic 3,4-seco-Atisane Diterpenoids from Croton barorum and Croton goudotii” (J Nat Prod, 2010).

How the values were obtained:
KB = assay: Cytotoxicity against human KB cells after 72 hrs; type: functional, cell-based
Method in brief: (§1)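 KB, HT29, A549 and HL60 lines were sourced from ATCC, with Taxotere as the reference compound. IC50 is the concentration that reduced cell growth by 50%, reported as the mean of duplicate experiments.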

K562 [1] = assay: Cell cycle arrest in human K562 cells assessed as accumulation at G2/M phase at 4 uM after 24 hrs using propidium iodide staining by flow cytometry (reference value: 12.1%); type: functional
HT-29 = assay: Cytotoxicity against human HT-29 cells after 72 hrs; type: functional, cell-based; conditions: HT-29, 72 h; method in brief: as §1
K562 [2] = assay: Cell cycle arrest in human K562 cells assessed as accumulation at G0/G1 phase at 4 uM after 24 hrs using propidium iodide staining by flow cytometry (reference value: 30.1%); type: functional
A549 = assay: Cytotoxicity against human A549 cells after 72 hrs; type: functional, cell-based; conditions: A549, 72 h; method in brief: as §1
HL-60 = assay: Cytotoxicity against human HL60 cells after 72 hrs; type: functional, cell-based; conditions: HL-60, 72 h; method in brief: as §1
K562 [3] = assay: Cell cycle arrest in human K562 cells assessed as accumulation at S phase at 4 uM after 24 hrs using propidium iodide staining by flow cytometry (reference value: 56.7%); type: functional

SMILES | IC50 (KB) [nM] | Activity (K562 [1]) [%] | IC50 (HT-29) [nM] | Activity (K562 [2]) [%] | IC50 (A549) [nM] | IC50 (HL-60) [nM] | Activity (K562 [3]) [%]
C=C1C(=O)[C@]23CC[C@@H](C(=C)C)[C@]4(C)CCC(=O)O[C@@]42C[C@H]1C[C@@H]3OC(C)=O [CROTOBARIN] | 2500 | 56.5 | 2100 | 12.3 | 790 | 560 | 25.7
C=C1C(=O)[C@@]23CC[C@@H]1C[C@@]21OC(=O)CC[C@@]1(C)[C@H](C(=C)C)CC3 [CROTOGOUDIN] | 1500 | 33.6 | 1900 | 22.2 | 540 | 490 | 31.8
CC(=O)O[C@@]12CO[C@@H]1C[C@H](O)[C@@]1(C)C(=O)[C@H](O)C3=C(C)[C@@H](OC(=O)[C@H](O)[C@@H](NC(=O)OC(C)(C)C)c4ccccc4)C[C@@](O)([C@@H](OC(=O)c4ccccc4)[C@H]21)C3(C)C [DOCETAXEL] | 290 |  | 920 |  | 370 | 520 | 
